Measurements from ChEMBL document CHEMBL1926580, “Identification and development of 2,5-disubstituted oxadiazole as potential candidate for treatment of XDR and MDR tuberculosis” (2012).
In brackets after ≈: the same amount, converted by molar mass.

Legend:
[1] = test system: HepG2; experiment: Cytotoxicity against human HepG2 cells after 5 days; format: functional; conditions: HepG2, 120 h
Procedure, shortened: (§1)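 HepG2 and BHK21 cells were seeded, incubated 24 h at 37 °C, then exposed to twofold serial dilutions of compound. The value is CC50 (50% cytotoxic concentration), from at least two independent assays.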

[2] = test system: BHK-21; experiment: Cytotoxicity against hamster BHK21 cells after 5 days; format: functional; conditions: Mesocricetus auratus, BHK-21, 120 h; procedure, shortened: as §1
[3] = test system: Mycobacterium tuberculosis; experiment: Antitubercular activity against Mycobacterium tuberculosis H37Rv ATCC 27294 assessed as intracellular ATP level after 5 days by luminescence assay; format: functional
Procedure, shortened: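 Growth inhibition of M. tuberculosis H37Rv reported as MIC50. Compounds were dissolved in 90% DMSO (stock), twofold serially diluted in duplicate to 10 concentrations, and spotted into 384-well plates. Assays were run at least twice.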

[4] = test system: Mycobacterium tuberculosis; experiment: Antimycobacterial activity against Mycobacterium tuberculosis TN1037 assessed as intracellular ATP level after 5 days by luminescence assay; format: functional; conditions: TN1037, 120 h
[5] = test system: Mycobacterium tuberculosis; experiment: Antimycobacterial activity against Mycobacterium tuberculosis W4 assessed as intracellular ATP level after 5 days by luminescence assay; format: functional; conditions: W4, 120 h
[6] = test system: Mycobacterium tuberculosis; experiment: Antimycobacterial activity against Mycobacterium tuberculosis TN2351 assessed as intracellular ATP level after 5 days by luminescence assay; format: functional; conditions: TN2351, 120 h
[7] = test system: Mycobacterium tuberculosis; experiment: Antimycobacterial activity against Mycobacterium tuberculosis TN4259 assessed as intracellular ATP level after 5 days by luminescence assay; format: functional; conditions: TN4259, 120 h
[8] = test system: Mycobacterium tuberculosis; experiment: Antimycobacterial activity against clinical isolate Mycobacterium tuberculosis TN994 assessed as intracellular ATP level after 5 days by luminescence assay; format: functional; conditions: TN994, 120 h
[9] = test system: Mycobacterium tuberculosis; experiment: Antimycobacterial activity against Mycobacterium tuberculosis TN1040 assessed as intracellular ATP level after 5 days by luminescence assay; format: functional; conditions: TN1040, 120 h
[10] = test system: Mycobacterium tuberculosis; experiment: Antimycobacterial activity against clinical isolate of Mycobacterium tuberculosis TN675 assessed as intracellular ATP level after 5 days by luminescence assay; format: functional; conditions: TN675, 120 h
[11] = test system: Mycobacterium tuberculosis; experiment: Antimycobacterial activity against Mycobacterium tuberculosis AH9584 assessed as intracellular ATP level after 5 days by luminescence assay; format: functional; conditions: AH9584, 120 h
[12] = test system: Mycobacterium tuberculosis; experiment: Antimycobacterial activity against Mycobacterium tuberculosis TN913 assessed as intracellular ATP level after 5 days by luminescence assay; format: functional; conditions: TN913, 120 h
[13] = test system: Mycobacterium tuberculosis; experiment: Antimycobacterial activity against Mycobacterium tuberculosis TN2524 assessed as intracellular ATP level after 5 days by luminescence assay; format: functional; conditions: TN2524, 120 h
[14] = test system: Mycobacterium tuberculosis; experiment: Antimycobacterial activity against Mycobacterium tuberculosis TN1051 assessed as intracellular ATP level after 5 days by luminescence assay; format: functional; conditions: TN1051, 120 h
[15] = test system: Mycobacterium tuberculosis; experiment: Antimycobacterial activity against Mycobacterium tuberculosis TN3979 assessed as intracellular ATP level after 5 days by luminescence assay; format: functional; conditions: TN3979, 120 h
[16] = test system: Mycobacterium tuberculosis; experiment: Antimycobacterial activity against Mycobacterium tuberculosis TN3183 assessed as intracellular ATP level after 5 days by luminescence assay; format: functional; conditions: TN3183, 120 h
[17] = test system: Mycobacterium tuberculosis; experiment: Antimycobacterial activity against Mycobacterium tuberculosis TN1008 assessed as intracellular ATP level after 5 days by luminescence assay; format: functional; conditions: TN1008, 120 h
[18] = test system: Mycobacterium tuberculosis; experiment: Antimycobacterial activity against Mycobacterium tuberculosis E8133 assessed as intracellular ATP level after 5 days by luminescence assay; conditions: E8133, 120 h
[19] = test system: Mycobacterium tuberculosis; experiment: Antimycobacterial activity against Mycobacterium tuberculosis BE11677 assessed as intracellular ATP level after 5 days by luminescence assay; format: functional; conditions: BE11677, 120 h
[20] = test system: Mycobacterium tuberculosis; experiment: Antimycobacterial activity against Mycobacterium tuberculosis TN1082 assessed as intracellular ATP level after 5 days by luminescence assay; format: functional; conditions: TN1082, 120 h
[21] = Mycobacterium tuberculosis, H37Rv ATCC 27294, 120 h

Row | Compound | CC50 [1] | CC50 [2] | MBC90 [3] | MIC50 [3, 21] | other results
1 | ClCCCSc1nnc(COc2ccc(Cl)cc2Cl)o1 | > 50 µM | > 50 µM | 2.5 µM (≈ 0.884 µg/mL) | 0.65 µM (≈ 0.23 µg/mL) | –
2 | O=C(CCl)Sc1nnc(Cc2ccc(Cl)cc2Cl)o1 | – | – | – | 9.67 µM (≈ 3.26 µg/mL) | –
3 | O=[N+]([O-])c1cccc(OCc2nnc(SCCCCl)o2)c1 | > 50 µM | > 50 µM | – | 11.7 µM (≈ 3.86 µg/mL) | –
4 | O=C(CCl)Sc1nnc(COc2ccc(Cl)cc2Cl)o1 | – | – | – | > 20 µM | –
5 | CCCSc1nnc(COc2cccc([N+](=O)[O-])c2)o1 | > 50 µM | > 50 µM | – | 8.52 µM (≈ 2.52 µg/mL) | –
6 | O=C(CCl)Sc1nnc(COc2cccc([N+](=O)[O-])c2)o1 | – | – | – | > 20 µM | –
7 | CCCSc1nnc(Cc2ccc(Cl)cc2Cl)o1 | > 50 µM | > 50 µM | 5 µM (≈ 1.52 µg/mL) | 1.19 µM (≈ 0.361 µg/mL) | –
8 | ClCCCSc1nnc(Cc2ccc(Cl)cc2Cl)o1 | > 50 µM | > 50 µM | 5 µM (≈ 1.69 µg/mL) | 1.42 µM (≈ 0.479 µg/mL) | –
9 | NNC(=O)c1ccncc1 [ISONIAZID] | – | – | – | 0.03 µM (≈ 0.00411 µg/mL) | MIC [4]: 0.03 µg/mL (≈ 0.219 µM); MIC [5]: 0.03 µg/mL (≈ 0.219 µM); MIC [6]: 0.06 µg/mL (≈ 0.438 µM); MIC [7]: 0.03 µg/mL (≈ 0.219 µM); MIC [8]: 0.03 µg/mL (≈ 0.219 µM); MIC [9]: 0.03 µg/mL (≈ 0.219 µM); MIC [3, 21]: 0.03 µg/mL (≈ 0.219 µM); MIC [10]: 0.03 µg/mL (≈ 0.219 µM); MIC [11]: 0.19 µg/mL (≈ 1.39 µM); MIC [12]: 0.03 µg/mL (≈ 0.219 µM); MIC [13]: 0.06 µg/mL (≈ 0.438 µM); MIC [14]: 0.03 µg/mL (≈ 0.219 µM); MIC [15]: 0.06 µg/mL (≈ 0.438 µM); MIC [16]: 0.03 µg/mL (≈ 0.219 µM); MIC [17]: 0.06 µg/mL (≈ 0.438 µM); MIC [18]: 0.08 µg/mL (≈ 0.583 µM); MIC [19]: 0.2 µg/mL (≈ 1.46 µM); MIC [20]: 0.03 µg/mL (≈ 0.219 µM)
10 | O=C(CCl)Sc1nnc(Cc2cccc([N+](=O)[O-])c2)o1 | – | – | – | > 20 µM | –
11 | CCCSc1nnc(Cc2cccc([N+](=O)[O-])c2)o1 | > 50 µM | > 50 µM | – | 6.81 µM (≈ 1.9 µg/mL) | –
12 | O=[N+]([O-])c1cccc(Cc2nnc(SCCCCl)o2)c1 | > 50 µM | > 50 µM | – | 7.48 µM (≈ 2.35 µg/mL) | –
13 | CCCSc1nnc(COc2ccc(Cl)cc2Cl)o1 | 19.3 µM | 13.8 µM | 2.5 µM (≈ 0.798 µg/mL) | 0.63 µM (≈ 0.201 µg/mL) | –
